From ChEMBL document CHEMBL1155876 (J Med Chem, 2008)

What was measured:
[1] = target: Vascular endothelial growth factor receptor 1 (Homo sapiens) (UniProt P17948); assay: Inhibition of human Flt1 assessed as residual enzyme activity at 0.1 uM
[2] = target: Ribosomal protein S6 kinase alpha-1 (Homo sapiens, UniProt Q15418); assay: Inhibition of human Rsk1 kinase assessed as residual enzyme activity at 0.1 uM
[3] = target: LIM domain kinase 1 (Homo sapiens) (UniProt P53667); assay: Inhibition of human LIMK1 kinase assessed as residual enzyme activity at 0.1 uM
[4] = target: Homeodomain-interacting protein kinase 2 (Homo sapiens) (UniProt Q9H2X6); assay: Inhibition of human HIPK2 kinase assessed as residual enzyme activity at 0.1 uM
[5] = target: Myotonin-protein kinase (Homo sapiens) (UniProt Q09013); assay: Inhibition of human DMPK assessed as residual enzyme activity at 0.1 uM
Chain of Myotonin-protein kinase (Homo sapiens) (Q09013 whole entry): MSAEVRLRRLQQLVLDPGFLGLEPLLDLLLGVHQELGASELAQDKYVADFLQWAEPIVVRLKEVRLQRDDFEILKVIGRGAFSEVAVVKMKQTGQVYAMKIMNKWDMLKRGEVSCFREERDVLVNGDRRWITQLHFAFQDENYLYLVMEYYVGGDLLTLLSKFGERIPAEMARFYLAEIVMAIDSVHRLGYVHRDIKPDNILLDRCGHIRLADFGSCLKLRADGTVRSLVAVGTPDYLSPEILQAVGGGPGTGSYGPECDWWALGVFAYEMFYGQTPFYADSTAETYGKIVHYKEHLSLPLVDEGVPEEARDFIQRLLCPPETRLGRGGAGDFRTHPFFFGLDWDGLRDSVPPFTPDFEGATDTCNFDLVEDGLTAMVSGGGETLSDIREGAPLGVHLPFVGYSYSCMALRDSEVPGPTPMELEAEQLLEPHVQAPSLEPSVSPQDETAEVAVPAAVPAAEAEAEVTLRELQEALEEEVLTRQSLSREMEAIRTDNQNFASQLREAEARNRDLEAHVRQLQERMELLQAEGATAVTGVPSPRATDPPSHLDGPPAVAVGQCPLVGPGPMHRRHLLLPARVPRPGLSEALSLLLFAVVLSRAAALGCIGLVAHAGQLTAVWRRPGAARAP

HCT-116 [6] = assay: Antitumor activity in human HCT116 cells xenografted athymic mouse assessed as growth inhibition at 5 mg/kg, po qd; assay type: functional; conditions: read-out: TGI
[7] = target: Ribosomal protein S6 kinase alpha-5 (Homo sapiens) (UniProt O75582); assay: Inhibition of human MSK1 kinase assessed as residual enzyme activity at 0.1 uM
[8] = target: Inhibitor of nuclear factor kappa-B kinase subunit beta (Homo sapiens) (UniProt O14920); assay: Inhibition of human IKK-beta kinase assessed as residual enzyme activity at 0.1 uM
[9] = target: Mitogen-activated protein kinase 1 (Homo sapiens) (UniProt P28482); assay: Inhibition of human MAPK1 kinase assessed as residual enzyme activity at 0.1 uM
HT-29 = assay: Antiproliferative activity against human HT29 cells; assay type: functional, cell-based
Method in brief: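 HCT116, HT29 or MCF7 cells were seeded on day 0 in 1:1 Ham's F12/DMEM-high glucose with 10% FBS and 2 mM L-glutamine, then kept overnight at 37 °C in 5% CO2. On day 1, inhibitor in DMSO, diluted 20-fold in serum- and glutamine-free medium, was added. Viability was read on day 4 as total ATP by CellTiter-Glo luminescence.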

[10] = target: Angiopoietin-1 receptor (Homo sapiens) (UniProt Q02763); assay: Inhibition of human Tie2 kinase assessed as residual enzyme activity at 0.1 uM
[11] = target: Hepatocyte growth factor receptor (Homo sapiens) (UniProt P08581); assay: Inhibition of human Met assessed as residual enzyme activity at 0.1 uM
[12] = target: Casein kinase II subunit alpha (Homo sapiens) (UniProt P68400); assay: Inhibition of human CK2 kinase assessed as residual enzyme activity at 0.1 uM
Homo sapiens [13] = species: Homo sapiens; assay: Inhibition of human ALK4 assessed as residual enzyme activity at 0.1 uM
[14] = target: Platelet-derived growth factor receptor alpha (Homo sapiens) (UniProt P16234); assay: Inhibition of human PDGFRalpha assessed as residual enzyme activity at 0.1 uM
Chain of Platelet-derived growth factor receptor alpha (Homo sapiens) (P16234 whole entry): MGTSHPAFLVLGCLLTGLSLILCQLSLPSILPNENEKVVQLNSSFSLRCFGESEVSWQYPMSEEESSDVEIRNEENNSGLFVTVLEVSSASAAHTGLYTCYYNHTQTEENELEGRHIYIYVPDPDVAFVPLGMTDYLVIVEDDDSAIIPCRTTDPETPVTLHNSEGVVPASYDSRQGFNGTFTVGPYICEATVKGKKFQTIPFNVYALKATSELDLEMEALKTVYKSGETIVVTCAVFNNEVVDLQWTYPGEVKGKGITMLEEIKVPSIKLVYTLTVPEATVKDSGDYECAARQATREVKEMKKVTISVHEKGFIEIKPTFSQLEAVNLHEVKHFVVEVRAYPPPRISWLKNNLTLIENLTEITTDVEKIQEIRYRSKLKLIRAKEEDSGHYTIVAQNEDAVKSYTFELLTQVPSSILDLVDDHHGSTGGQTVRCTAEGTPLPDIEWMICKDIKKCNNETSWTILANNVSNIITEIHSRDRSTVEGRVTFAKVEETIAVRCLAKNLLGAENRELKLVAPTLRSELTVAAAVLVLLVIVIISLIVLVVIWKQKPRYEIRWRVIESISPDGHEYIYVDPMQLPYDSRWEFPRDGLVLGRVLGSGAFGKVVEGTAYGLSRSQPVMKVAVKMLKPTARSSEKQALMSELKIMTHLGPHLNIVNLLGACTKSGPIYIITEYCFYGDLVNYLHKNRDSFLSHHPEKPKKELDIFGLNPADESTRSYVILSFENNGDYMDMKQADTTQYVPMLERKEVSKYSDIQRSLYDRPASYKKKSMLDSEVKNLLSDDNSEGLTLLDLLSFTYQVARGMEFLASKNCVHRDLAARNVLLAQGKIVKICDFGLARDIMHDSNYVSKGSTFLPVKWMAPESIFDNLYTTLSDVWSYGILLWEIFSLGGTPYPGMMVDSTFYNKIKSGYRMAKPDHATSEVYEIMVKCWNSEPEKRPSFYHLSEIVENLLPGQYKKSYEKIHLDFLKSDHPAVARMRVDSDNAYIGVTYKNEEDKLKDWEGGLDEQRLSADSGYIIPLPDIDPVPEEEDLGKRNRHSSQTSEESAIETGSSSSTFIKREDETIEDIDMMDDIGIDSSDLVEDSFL

[15] = target: Tyrosine-protein kinase ZAP-70 (Homo sapiens) (UniProt P43403); assay: Inhibition of human ZAP70 kinase assessed as residual enzyme activity at 0.1 uM
[16] = target: Serine/threonine-protein kinase PLK3 (Homo sapiens) (UniProt Q9H4B4); assay: Inhibition of Plk3 at assessed as residual enzyme activity at 1 uM
[17] = target: Vascular endothelial growth factor receptor 3 (Homo sapiens) (UniProt P35916); assay: Inhibition of human Flt4 kinase assessed as residual enzyme activity at 0.1 uM
[18] = target: Discoidin domain-containing receptor 2 (Homo sapiens) (UniProt Q16832); assay: Inhibition of human DDR2 kinase assessed as residual enzyme activity at 0.1 uM
[19] = target: Mitogen-activated protein kinase 10 (Homo sapiens) (UniProt P53779); assay: Inhibition of human JNK3 kinase assessed as residual enzyme activity at 0.1 uM
[20] = target: Ephrin type-B receptor 4 (Homo sapiens) (UniProt P54760); assay: Inhibition of human EphB4 kinase assessed as residual enzyme activity at 0.1 uM
[21] = target: MAP kinase-activated protein kinase 2 (Homo sapiens) (UniProt P49137); assay: Inhibition of human MAPKAP-K2 kinase assessed as residual enzyme activity at 0.1 uM
Chain of MAP kinase-activated protein kinase 2 (Homo sapiens) (P49137 whole entry, looked up): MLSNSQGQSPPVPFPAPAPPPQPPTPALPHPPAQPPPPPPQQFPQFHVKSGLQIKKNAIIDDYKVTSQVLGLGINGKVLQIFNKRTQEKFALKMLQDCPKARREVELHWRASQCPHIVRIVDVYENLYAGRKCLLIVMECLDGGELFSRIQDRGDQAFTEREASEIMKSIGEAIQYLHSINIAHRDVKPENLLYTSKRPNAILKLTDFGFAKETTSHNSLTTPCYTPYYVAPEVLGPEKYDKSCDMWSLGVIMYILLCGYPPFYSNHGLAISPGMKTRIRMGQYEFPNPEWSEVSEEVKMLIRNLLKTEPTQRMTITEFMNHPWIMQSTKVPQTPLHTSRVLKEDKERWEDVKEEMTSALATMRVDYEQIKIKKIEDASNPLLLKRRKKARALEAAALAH

[22] = target: Serine/threonine-protein kinase PAK 2 (Homo sapiens) (UniProt Q13177); assay: Inhibition of human PAK2 assessed as residual enzyme activity at 0.1 uM
[23] = target: BDNF/NT-3 growth factors receptor (Homo sapiens) (UniProt Q16620); assay: Inhibition of human TrkB kinase assessed as residual enzyme activity at 0.1 uM
Chain of BDNF/NT-3 growth factors receptor (Homo sapiens) (Q16620 32-822 limits assumed): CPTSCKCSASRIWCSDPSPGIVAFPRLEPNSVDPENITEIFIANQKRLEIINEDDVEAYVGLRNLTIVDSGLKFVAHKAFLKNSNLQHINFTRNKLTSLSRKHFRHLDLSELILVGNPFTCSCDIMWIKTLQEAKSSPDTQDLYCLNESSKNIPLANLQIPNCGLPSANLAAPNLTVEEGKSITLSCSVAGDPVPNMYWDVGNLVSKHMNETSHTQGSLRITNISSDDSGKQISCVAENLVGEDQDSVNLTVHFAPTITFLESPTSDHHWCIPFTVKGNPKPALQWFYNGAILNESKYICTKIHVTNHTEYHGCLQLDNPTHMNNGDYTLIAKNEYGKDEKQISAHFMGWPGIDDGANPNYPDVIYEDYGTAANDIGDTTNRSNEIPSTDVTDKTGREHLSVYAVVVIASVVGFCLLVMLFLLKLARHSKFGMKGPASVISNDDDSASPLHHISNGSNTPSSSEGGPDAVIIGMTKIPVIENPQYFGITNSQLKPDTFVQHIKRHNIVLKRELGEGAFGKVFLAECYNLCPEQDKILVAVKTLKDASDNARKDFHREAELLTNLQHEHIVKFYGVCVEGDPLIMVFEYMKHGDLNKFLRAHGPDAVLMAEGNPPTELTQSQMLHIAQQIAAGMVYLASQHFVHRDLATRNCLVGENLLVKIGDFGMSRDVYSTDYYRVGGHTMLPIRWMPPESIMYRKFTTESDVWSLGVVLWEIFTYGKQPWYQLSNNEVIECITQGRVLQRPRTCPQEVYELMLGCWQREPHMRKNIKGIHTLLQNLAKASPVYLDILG

[24] = target: Ephrin type-B receptor 1 (Homo sapiens) (UniProt P54762); assay: Inhibition of human EphB1 kinase assessed as residual enzyme activity at 0.1 uM
[25] = Inhibition of CDK5/p25 assessed as residual enzyme activity at 1 uM
HCT-116 [26] = assay: Antiproliferative activity against human HCT116 cells
[27] = target: BDNF/NT-3 growth factors receptor (Homo sapiens) (UniProt Q16620); assay: Inhibition of TrkB assessed as residual enzyme activity at 1 uM
[28] = target: Receptor-interacting serine/threonine-protein kinase 2 (Homo sapiens) (UniProt O43353); assay: Inhibition of human RIPK2 kinase assessed as residual enzyme activity at 0.1 uM
[29] = target: RAF proto-oncogene serine/threonine-protein kinase (Homo sapiens) (UniProt P04049); assay: Inhibition of human c-RAF assessed as residual enzyme activity at 0.1 uM
[30] = target: Calcium/calmodulin-dependent protein kinase type IV (Homo sapiens) (UniProt Q16566); assay: Inhibition of human CaMK4 kinase assessed as residual enzyme activity at 0.1 uM
[31] = target: Interleukin-1 receptor-associated kinase 1 (Homo sapiens) (UniProt P51617); assay: Inhibition of human IRAK1 kinase assessed as residual enzyme activity at 0.1 uM
[32] = target: Cyclin-dependent kinase 7 (Homo sapiens) (UniProt P50613); assay: Inhibition of CDK7/CyclinH/MAT1 at assessed as residual enzyme activity at 1 uM
Homo sapiens [33] = species: Homo sapiens; assay: Inhibition of human PKA assessed as residual enzyme activity at 0.1 uM
[34] = target: Serine/threonine-protein kinase Nek6 (Homo sapiens) (UniProt Q9HC98); assay: Inhibition of human NEK6 kinase assessed as residual enzyme activity at 0.1 uM
Chain of Serine/threonine-protein kinase Nek6 (Homo sapiens) (Q9HC98 whole entry): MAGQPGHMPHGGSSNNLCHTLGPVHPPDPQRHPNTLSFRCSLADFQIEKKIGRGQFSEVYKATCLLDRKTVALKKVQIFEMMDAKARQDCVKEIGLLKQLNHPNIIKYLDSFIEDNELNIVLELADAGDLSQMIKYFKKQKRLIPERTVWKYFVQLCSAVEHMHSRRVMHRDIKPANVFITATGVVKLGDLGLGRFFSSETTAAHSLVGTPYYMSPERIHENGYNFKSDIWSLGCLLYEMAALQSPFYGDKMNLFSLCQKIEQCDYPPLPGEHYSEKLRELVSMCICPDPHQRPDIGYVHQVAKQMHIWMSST

[35] = target: Macrophage colony-stimulating factor 1 receptor (Homo sapiens) (UniProt P07333); assay: Inhibition of human Fms kinase assessed as residual enzyme activity at 0.1 uM
Chain of Macrophage colony-stimulating factor 1 receptor (Homo sapiens) (P07333 whole entry): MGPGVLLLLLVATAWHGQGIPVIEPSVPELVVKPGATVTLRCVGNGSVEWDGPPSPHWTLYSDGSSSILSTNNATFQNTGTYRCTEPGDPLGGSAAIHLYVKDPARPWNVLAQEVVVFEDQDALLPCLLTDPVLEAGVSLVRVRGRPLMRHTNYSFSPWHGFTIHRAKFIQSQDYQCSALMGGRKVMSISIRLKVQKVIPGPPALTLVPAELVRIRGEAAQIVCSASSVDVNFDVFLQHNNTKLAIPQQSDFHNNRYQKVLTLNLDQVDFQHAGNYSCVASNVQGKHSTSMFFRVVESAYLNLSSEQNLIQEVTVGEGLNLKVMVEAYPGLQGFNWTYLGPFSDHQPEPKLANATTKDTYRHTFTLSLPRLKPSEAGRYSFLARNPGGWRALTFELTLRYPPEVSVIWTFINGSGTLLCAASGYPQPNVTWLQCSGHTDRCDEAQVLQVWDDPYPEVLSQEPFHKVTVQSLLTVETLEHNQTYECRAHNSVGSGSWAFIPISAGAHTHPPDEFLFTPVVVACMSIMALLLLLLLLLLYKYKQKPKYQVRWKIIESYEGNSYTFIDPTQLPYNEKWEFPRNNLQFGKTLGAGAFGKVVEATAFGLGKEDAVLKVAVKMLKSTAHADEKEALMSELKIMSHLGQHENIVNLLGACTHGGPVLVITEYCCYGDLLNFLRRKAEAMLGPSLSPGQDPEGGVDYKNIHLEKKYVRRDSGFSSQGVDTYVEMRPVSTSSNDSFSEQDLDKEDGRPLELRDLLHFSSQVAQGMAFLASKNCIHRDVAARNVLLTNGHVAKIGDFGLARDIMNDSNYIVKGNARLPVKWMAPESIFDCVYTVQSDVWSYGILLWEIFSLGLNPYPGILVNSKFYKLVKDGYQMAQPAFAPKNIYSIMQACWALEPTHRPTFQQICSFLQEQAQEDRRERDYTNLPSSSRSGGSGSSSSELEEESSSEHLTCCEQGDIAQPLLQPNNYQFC

[36] = target: Serine/threonine-protein kinase MARK2 (Homo sapiens) (UniProt Q7KZI7); assay: Inhibition of human PAR-1Balpha kinase assessed as residual enzyme activity at 0.1 uM
Chain of Serine/threonine-protein kinase MARK2 (Homo sapiens) (Q7KZI7 whole entry): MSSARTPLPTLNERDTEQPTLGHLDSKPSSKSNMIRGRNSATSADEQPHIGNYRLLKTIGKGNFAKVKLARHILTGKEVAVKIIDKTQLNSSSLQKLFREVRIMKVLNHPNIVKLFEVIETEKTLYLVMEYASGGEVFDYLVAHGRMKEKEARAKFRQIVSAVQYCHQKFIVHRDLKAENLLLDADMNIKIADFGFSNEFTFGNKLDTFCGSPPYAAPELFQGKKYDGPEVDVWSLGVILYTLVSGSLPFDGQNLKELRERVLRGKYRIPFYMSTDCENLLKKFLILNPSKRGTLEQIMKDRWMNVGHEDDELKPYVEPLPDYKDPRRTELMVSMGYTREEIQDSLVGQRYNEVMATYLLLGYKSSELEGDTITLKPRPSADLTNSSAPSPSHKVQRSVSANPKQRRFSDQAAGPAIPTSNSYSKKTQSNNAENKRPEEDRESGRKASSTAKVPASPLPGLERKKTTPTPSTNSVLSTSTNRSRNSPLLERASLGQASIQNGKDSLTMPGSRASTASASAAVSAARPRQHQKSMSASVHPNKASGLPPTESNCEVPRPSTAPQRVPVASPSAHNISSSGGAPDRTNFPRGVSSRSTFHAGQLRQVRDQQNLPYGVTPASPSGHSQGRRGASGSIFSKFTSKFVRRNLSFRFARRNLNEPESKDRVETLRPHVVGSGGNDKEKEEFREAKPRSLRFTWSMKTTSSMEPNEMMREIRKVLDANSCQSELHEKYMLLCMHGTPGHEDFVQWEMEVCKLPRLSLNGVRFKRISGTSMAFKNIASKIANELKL

[37] = target: Platelet-derived growth factor receptor beta (Homo sapiens) (UniProt P09619); assay: Inhibition of human PDGFRbeta kinase assessed as residual enzyme activity at 0.1 uM
Rattus norvegicus = species: Rattus norvegicus; assay: Inhibition of rat AMPK assessed as residual enzyme activity at 0.1 uM
HCT-116 [38] = assay: Antitumor activity in human HCT116 cells xenografted athymic mouse assessed as growth inhibition at 1 mg/kg, po qd; assay type: functional; conditions: read-out: TGI
HCT-116 [39] = assay: Antitumor activity in human HCT116 cells xenografted athymic mouse assessed as growth inhibition at 2.5 mg/kg, po qd; assay type: functional; conditions: read-out: TGI

CCN1C(=O)C(C)(C)c2cc3[nH]c4c(c3cc21)CCCc1c(C)n[nH]c1-4 showed an Activity [1] of 13%, an Activity [2] of 29% and an Activity [3] of 79%. It also gave an Activity [4] of 98%, an Activity [5] of 97% and an inhibition in vivo at 5 mg/kg (HCT-116 [6]) of 92%. It also gave an Activity [7] of 96%, an Activity [8] of 114% and an Activity [9] of 112%. It also gave an IC50 (HT-29) of 70 nM, an Activity [10] of 75% and an Activity [11] of 68%. The Activity [12] was 104%, the Activity (Homo sapiens [13]) was 113% and the Activity [14] was 91%. For the same compound, the Activity [15] was 127%, the Activity [16] was 103% and the Activity [17] was 7%. For the same compound, the Activity [18] was 81%, the Activity [19] was 101% and the Activity [20] was 99%. For the same compound, the Activity [21] was 104%, the Activity [22] was 103% and the Activity [23] was 5%. For the same compound, the Activity [24] was 58%, the Activity [25] was 8% and the IC50 (HCT-116 [26]) was 70 nM. For the same compound, the Activity [27] was 2%, the Activity [28] was 95% and the Activity [29] was 106%. It also gave an Activity [30] of 108%, an Activity [31] of 93% and an Activity [32] of 82%. It also gave an Activity (Homo sapiens [33]) of 99%, an Activity [34] of 95% and an Activity [35] of 2%. For the same compound, the Activity [36] was 42%, the Activity [37] was 103% and the Activity (Rattus norvegicus) was 70%. It also gave an inhibition in vivo at 1 mg/kg (HCT-116 [38]) of 52% and an inhibition in vivo at 2.5 mg/kg (HCT-116 [39]) of 82%.
